Measured values taken from ChEMBL document CHEMBL1128708, “Synthesis of alkyl chain-modified ether lipids and evaluation of their in vitro cytotoxicity” (J Med Chem, 1995).

How the values were obtained:
HL-60 [1] = experiment: Cytotoxicity measured in HL-60 leukemic cells after a 24 hr incubation period.; assay type: functional, cell-based, Homo sapiens
Summary of the method: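 HL-60 cells kept in RPMI-1640 with 5% heat-inactivated FCS, penicillin/streptomycin and 2 mM L-glutamine, >90% viable before use. 10^6 cells/mL exposed 24 h to 2.5–160 μM (twofold steps). Viability by trypan blue exclusion, as % viable cells versus total control cells. IC50 taken as the concentration giving 50% mortality. Two experiments in triplicate; compounds with IC50 >30 μM tested once.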

K562 = experiment: Antiproliferative activity of compound was measured on human tumor cell line K-562.; assay type: functional, cell-based
Summary of the method: (§1)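 Suspension cells at 1 × 10^6 cells/mL in RPMI-1640 with 10% heat-inactivated FCS and 2 mM L-glutamine, 37 °C, 5% CO2. Incubated 120 h with graded ether lipid concentrations (final EtOH ≤0.2%), then counted electronically. IC50 from dose–response curves; two experiments in duplicate, average ± SD.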

Rattus norvegicus = species on record: Rattus norvegicus; experiment: Maximal non-erythrolytic concentration(MNEC) was measured in erythrocytes from rat citreated blood; assay type: functional
Summary of the method: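 Rat citrated-blood erythrocytes washed in HBSS and mixed 9:1 with test solution for 30 min at 37 °C. Lysis read spectrophotometrically at 546 nm. Value reported as the maximal concentration (μM) causing no erythrolysis.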

A-431 = experiment: Antiproliferative activity of compound was measured on human tumor cell line A431.; assay type: functional, cell-based
Summary of the method: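 Adherent cells trypsinized and seeded at 5000 cells/cm2, grown in RPMI-1640 with 10% heat-inactivated FCS and 2 mM L-glutamine. After 24 h, graded concentrations dissolved in complete medium were added for 48 h (final EtOH ≤0.2%). Cells fixed with 10% TCA and stained with 0.4% SRB in 1% acetic acid. Dye solubilized in 10 mM Tris pH 10.4 and read at 550 nm, background-corrected. IC50 from dose–response curves; two to five experiments, eight replicates each.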

[2] = Partition coefficient (logP); assay type: physicochemical; settings: octanol/water
Summary of the method: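 Calculated rather than measured, for the C-1 chain including the ether O atom, by the Viswanadhan atom-based method.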

HL-60 [3] = experiment: Antiproliferative activity of compound was measured on human tumor cell line HL-60.; assay type: functional, cell-based; summary of the method: as §1

| SMILES | logP ([2]; read-out: logP) | IC50 (HL-60 [1]; Homo sapiens, HL-60, 24 h) [µM] | MNEC (Rattus norvegicus) [µM] | other results |
| --- | --- | --- | --- | --- |
| CCCCCCC(=O)CCCCCCCCCCCOCC(COP(=O)(O)OC[C@@H](N)C(=O)O)OC (stereo partly specified) |  | 30 | >200 |  |
| CCCCCCC(O)CCCCCCCCCCCOCC(COCCCCC[N+](C)(C)C)OC.[Br-] (stereo unspecified) |  | 25.6 | 50 |  |
| CCCCCCCCCCCCCCCCCCOCC(COCCCCC[N+](C)(C)C)OC.[Br-] (stereo unspecified) |  | 8 | 5 |  |
| CCCCCCCCCCCC(=O)CCCCCCOCC(COP(=O)(O)OC[C@@H](N)C(=O)O)OC (stereo partly specified) |  | > 160 | >200 |  |
| CCCCCCCCCCCCCCCCCCOCC(COP(=O)(O)OC[C@@H](N)C(=O)O)OC (stereo partly specified) |  | 25.2 | >200 |  |
| CCCCCCC(CCCCCC)CCCCCCCCCCCOCC(COP(=O)([O-])OCC[N+](C)(C)C)OC (stereo unspecified) |  | 46 | >200 | logP [2]: 9.08 |
| CCCCCCCCCCCC(=O)CCCCCCOCC(COCCCCC[N+](C)(C)C)OC.[Br-] (stereo unspecified) |  | 4.2 | 5 |  |
| CCCCCCCCC(CCCCCCCC)CCCCCCOCC(COP(=O)([O-])OCC[N+](C)(C)C)OC (stereo unspecified) | 8.68 | 52 | >200 |  |
| CCCCCCCCCCCC(CCCCCC)CCCCCCOCC(COP(=O)([O-])OCC[N+](C)(C)C)OC (stereo unspecified) |  | 50 | >200 | logP [2]: 9.08 |
| CCCCCCCCCCCCCCCCOP(=O)([O-])OCC[N+](C)(C)C [MILTEFOSINE] |  | 20.4 | 2 |  |

Continued, in another order:

| logP ([2]; read-out: logP) | SMILES | IC50 (HL-60 [1]; Homo sapiens, HL-60, 24 h) [µM] | MNEC (Rattus norvegicus) [µM] | other results |
| --- | --- | --- | --- | --- |
| 5.92 | CCCCCCCCCCCC(=O)CCCCCCOC[C@@H](COP(=O)([O-])OCC[N+](C)(C)C)OC | 5.9 | 20 | IC50 (HL-60 [1]; hl-60): 11.3 µM; IC50 (K562; Homo sapiens, K562): 40.2 µM; IC50 (K562; k562): 39.2 µM; IC50 (A-431; Homo sapiens, A-431): 19.7 µM; IC50 (A-431; a-431): 21.8 µM; IC50 (HL-60 [3]; Homo sapiens, HL-60): 4.4 µM; IC50 (HL-60 [3]; hl-60): 3 µM |
| 5.51 | CCCCC(CCCC)CCCCCCOCC(COP(=O)([O-])OCC[N+](C)(C)C)OC (stereo unspecified) | 54 | 20 |  |
| 4.7 | COC(COCCCCCCCCCCC(O)c1ccccc1)COP(=O)([O-])OCC[N+](C)(C)C (stereo unspecified) | > 160 | >200 |  |
| 7.13 | CCCCCCCCC(CCCCCCOCC(COP(=O)([O-])OCC[N+](C)(C)C)OC)c1ccccc1 (stereo unspecified) | 30.7 | 5 |  |
| 7.59 | COC(COCCCCCCCCCCCCCCCCc1ccccc1)COP(=O)([O-])OCC[N+](C)(C)C (stereo unspecified) | 13.2 | 10 |  |
| 6.29 | CCCCCCCCCCCCCCCCC(=O)COCC(COP(=O)([O-])OCC[N+](C)(C)C)OC (stereo unspecified) | 3.5 | 5 | IC50 (K562; Homo sapiens, K562): 9 µM; IC50 (A-431; Homo sapiens, A-431): 14.2 µM; IC50 (HL-60 [3]; Homo sapiens, HL-60): 1.3 µM |
| 5.92 | CCCCCCC(=O)CCCCCCCCCCCOCC(COP(=O)([O-])OCC[N+](C)(C)C)OC (stereo unspecified) | 45 | 50 | IC50 (K562; Homo sapiens, K562): 84.5 µM; IC50 (A-431; Homo sapiens, A-431): 40.6 µM; IC50 (HL-60 [3]; Homo sapiens, HL-60): 12.3 µM |
| 4.29 | COC(COCCCCCCCCCCC(=O)c1ccccc1)COP(=O)([O-])OCC[N+](C)(C)C (stereo unspecified) | > 160 | >200 |  |
| 5.92 | CCCCCCCCCCCC(=O)CCCCCCOCC(COP(=O)([O-])OCC[N+](C)(C)C)OC (stereo unspecified) | 9.1 | 20 | IC50 (K562; Homo sapiens, K562): 41.4 µM; IC50 (A-431; Homo sapiens, A-431): 21.1 µM; IC50 (HL-60 [3]; Homo sapiens, HL-60): 3 µM |
| 5.92 | CCCCCCCCCCCCCCC(=O)CCCOCC(COP(=O)([O-])OCC[N+](C)(C)C)OC (stereo unspecified) | 4.1 | 10 | IC50 (K562; Homo sapiens, K562): 10.5 µM; IC50 (A-431; Homo sapiens, A-431): 13.5 µM; IC50 (HL-60 [3]; Homo sapiens, HL-60): 1.1 µM |
| 7.1 | CCCCCCCCCCCC(C)CCCCCCOCC(COP(=O)([O-])OCC[N+](C)(C)C)OC (stereo unspecified) | 8.9 | 5 |  |
| 6.77 | CCCCCCCCCCCCCCCCCCOCC(COP(=O)([O-])OCC[N+](C)(C)C)OC (stereo unspecified) [EDELFOSINE] | 6.1 | 2 | IC50 (K562; Homo sapiens, K562): 6.1 µM; IC50 (A-431; Homo sapiens, A-431): 13.5 µM; IC50 (HL-60 [3]; Homo sapiens, HL-60): 1 µM |
